ChEMBL document CHEMBL4342520, “Discovery, Structure-Activity Relationship, and Biological Activity of Histone-Competitive Inhibitors of Histone Acetyltransferases P300/CBP” (J Med Chem, 2020)
Active and inactive are the calls of the source. The rule behind the calls is not given here.

Key:
[1] = target: T1, Histone acetyltransferase p300 (Homo sapiens, UniProt Q09472); assay: (§1) Inhibition of recombinant human GST-tagged p300 HAT domain (1195 to 1673 residues) expressed in Escherichia coli BL21 codon plus cells using Histone H3 peptide (1 to 21) and [3H]acetyl-CoA as substrate preincubated with enzyme for 10 mins followed by substrate addition and measured after 30 mins by scintillation counting method
Procedure, shortened: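 The compound (100 nM to 10 µM) was preincubated with p300-HAT (10 nM) for 10 min at 25 °C in 50 mM phosphate buffer pH 7.0 with 0.01% Brij-35. Incorporation of [3H]acetyl from Ac-CoA into histone H3 (1-21) peptide was captured on filter paper, washed with 50 mM NaHCO3 and counted by scintillation. IC50 came from a sigmoidal dose-response fit, mean of at least three experiments.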

[2] = target: T1, Histone acetyltransferase p300; assay: as §1, with “cells at 10 uM” for “cells”, “method relative to control” for “method”
MCF7 [3] = assay: Antiproliferative activity against human MCF7 cells assessed as reduction in cell viability incubated for 6 days by Celigo-insitu cell cytometer analysis; settings: MCF7, 144 h
Kasumi 1 = assay: Antiproliferative activity against human Kasumi-1 cells assessed as reduction in cell viability incubated for 5 days by XTT assay; settings: Kasumi 1, 120 h
[4] = Antiproliferative activity against human MDAPanc28 cells assessed as reduction in cell viability incubated for 5 days by MTT assay; settings: MDA-Panc-28, 120 h
PANC-1 = assay: Antiproliferative activity against human PANC1 cells assessed as reduction in cell viability incubated for 5 days by MTT assay; settings: PANC-1, 120 h
MCF7 [5] = assay: Antiproliferative activity against human tamoxifen-resistant MCF7 cells assessed as reduction in cell viability incubated for 6 days by Celigo-insitu cell cytometer analysis; settings: MCF7, 144 h
[6] = Inhibition of p300 HAT domain (1287-1652 residues) (unknown origin) harboring regulatory auto-acetylation loop deletion mutant and M1652G mutant using H4-15 peptide as substrate preincubated with enzyme and substrate for 10 mins followed by addition of [12C]acetylCoA and [14C]acetylCoA for 10 mins by phosphor-imaging analysis; set-up: species or system Homo sapiens
[7] = target: Histone acetyltransferase KAT2B (Homo sapiens, UniProt Q92831); assay: (§2) Inhibition of recombinant human GST-tagged PCAF expressed in Escherichia coli BL21 codon plus cells using Histone H3 peptide (1 to 21) and [3H]acetyl-CoA as substrate preincubated with enzyme for 10 mins followed by substrate addition and measured after 30 mins by scintillation counting method
Procedure, shortened: (§3)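 CBP, PCAF and Myst3 HAT proteins were prepared like GST-p300-HAT: expressed in E. coli BL21-CodonPlus, purified on glutathione resin, then by gel filtration. Inhibition was measured in the same radiometric filter assay with [3H]Ac-CoA and histone H3 (1-21) peptide, read by scintillation counting.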

[8] = target: Lysine-specific histone demethylase 1A (Homo sapiens) (UniProt O60341); assay: Inhibition of LSD1 (unknown origin) at 50 uM
[9] = target: Histone acetyltransferase KAT6A (Homo sapiens, UniProt Q92794); assay: Inhibition of recombinant human GST-tagged Myst3 expressed in Escherichia coli BL21 codon plus cells using Histone H3 peptide (1 to 21) and [3H]acetyl-CoA as substrate preincubated with enzyme for 10 mins followed by substrate addition and measured after 30 mins by scintillation counting method; procedure, shortened: as §3
CREB-binding protein = CREB-binding protein (Homo sapiens, UniProt Q92793); assay: as §2, with “CBP HAT domain” for “PCAF”; procedure, shortened: as §3
[10] = target: T1, Histone acetyltransferase p300; assay: Inhibition of His6-tagged p300 HAT domain (unknown origin) assessed as disruption of p300 and Histone H4 (1-21) peptide interaction incubated for 1 hr by Alpha assay
Procedure, shortened: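 Varying compound concentrations were added in PBS with 0.5% BSA for 1 h. Signal was read with excitation at 680 nm and emission at 570 nm. A biotinylated His6 peptide served as an interference counter-control. IC50 came from a sigmoidal fit.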

[11] = target: T2, CREB-binding protein/Histone acetyltransferase p300 (Homo sapiens) (UniProt Q09472+Q92793); assay: Inhibition of p300/CBP HAT domain in human Kasumi-1 cells assessed as reduction in H3K9 acetylation at 5 to 10 uM incubated for 12 hrs by Western blot analysis; format: cell-based
Procedure, shortened: (§4)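 Kasumi-1 cells (10^6 per well) were treated with compound at 0, 5 and 10 µM for 12 h. Total histones were extracted, and 2 µg was run on SDS-PAGE and blotted to PVDF. Blots were probed for H3K9Ac, H3K18Ac, H3K27Ac and total H3, then with an anti-rabbit IgG secondary.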

[12] = target: T2, CREB-binding protein/Histone acetyltransferase p300 (Homo sapiens); assay: Inhibition of p300/CBP HAT domain in human Kasumi-1 cells assessed as reduction in H3K18 acetylation at 5 to 10 uM incubated for 12 hrs by Western blot analysis; format: cell-based; procedure, shortened: as §4
[13] = target: T2, CREB-binding protein/Histone acetyltransferase p300 (Homo sapiens); assay: Inhibition of p300/CBP HAT domain in human Kasumi-1 cells assessed as reduction in H3K27 acetylation at 5 to 10 uM incubated for 12 hrs by Western blot analysis; format: cell-based; procedure, shortened: as §4

T2 sequence (Q09472 whole entry, looked up, the tested form may be a part): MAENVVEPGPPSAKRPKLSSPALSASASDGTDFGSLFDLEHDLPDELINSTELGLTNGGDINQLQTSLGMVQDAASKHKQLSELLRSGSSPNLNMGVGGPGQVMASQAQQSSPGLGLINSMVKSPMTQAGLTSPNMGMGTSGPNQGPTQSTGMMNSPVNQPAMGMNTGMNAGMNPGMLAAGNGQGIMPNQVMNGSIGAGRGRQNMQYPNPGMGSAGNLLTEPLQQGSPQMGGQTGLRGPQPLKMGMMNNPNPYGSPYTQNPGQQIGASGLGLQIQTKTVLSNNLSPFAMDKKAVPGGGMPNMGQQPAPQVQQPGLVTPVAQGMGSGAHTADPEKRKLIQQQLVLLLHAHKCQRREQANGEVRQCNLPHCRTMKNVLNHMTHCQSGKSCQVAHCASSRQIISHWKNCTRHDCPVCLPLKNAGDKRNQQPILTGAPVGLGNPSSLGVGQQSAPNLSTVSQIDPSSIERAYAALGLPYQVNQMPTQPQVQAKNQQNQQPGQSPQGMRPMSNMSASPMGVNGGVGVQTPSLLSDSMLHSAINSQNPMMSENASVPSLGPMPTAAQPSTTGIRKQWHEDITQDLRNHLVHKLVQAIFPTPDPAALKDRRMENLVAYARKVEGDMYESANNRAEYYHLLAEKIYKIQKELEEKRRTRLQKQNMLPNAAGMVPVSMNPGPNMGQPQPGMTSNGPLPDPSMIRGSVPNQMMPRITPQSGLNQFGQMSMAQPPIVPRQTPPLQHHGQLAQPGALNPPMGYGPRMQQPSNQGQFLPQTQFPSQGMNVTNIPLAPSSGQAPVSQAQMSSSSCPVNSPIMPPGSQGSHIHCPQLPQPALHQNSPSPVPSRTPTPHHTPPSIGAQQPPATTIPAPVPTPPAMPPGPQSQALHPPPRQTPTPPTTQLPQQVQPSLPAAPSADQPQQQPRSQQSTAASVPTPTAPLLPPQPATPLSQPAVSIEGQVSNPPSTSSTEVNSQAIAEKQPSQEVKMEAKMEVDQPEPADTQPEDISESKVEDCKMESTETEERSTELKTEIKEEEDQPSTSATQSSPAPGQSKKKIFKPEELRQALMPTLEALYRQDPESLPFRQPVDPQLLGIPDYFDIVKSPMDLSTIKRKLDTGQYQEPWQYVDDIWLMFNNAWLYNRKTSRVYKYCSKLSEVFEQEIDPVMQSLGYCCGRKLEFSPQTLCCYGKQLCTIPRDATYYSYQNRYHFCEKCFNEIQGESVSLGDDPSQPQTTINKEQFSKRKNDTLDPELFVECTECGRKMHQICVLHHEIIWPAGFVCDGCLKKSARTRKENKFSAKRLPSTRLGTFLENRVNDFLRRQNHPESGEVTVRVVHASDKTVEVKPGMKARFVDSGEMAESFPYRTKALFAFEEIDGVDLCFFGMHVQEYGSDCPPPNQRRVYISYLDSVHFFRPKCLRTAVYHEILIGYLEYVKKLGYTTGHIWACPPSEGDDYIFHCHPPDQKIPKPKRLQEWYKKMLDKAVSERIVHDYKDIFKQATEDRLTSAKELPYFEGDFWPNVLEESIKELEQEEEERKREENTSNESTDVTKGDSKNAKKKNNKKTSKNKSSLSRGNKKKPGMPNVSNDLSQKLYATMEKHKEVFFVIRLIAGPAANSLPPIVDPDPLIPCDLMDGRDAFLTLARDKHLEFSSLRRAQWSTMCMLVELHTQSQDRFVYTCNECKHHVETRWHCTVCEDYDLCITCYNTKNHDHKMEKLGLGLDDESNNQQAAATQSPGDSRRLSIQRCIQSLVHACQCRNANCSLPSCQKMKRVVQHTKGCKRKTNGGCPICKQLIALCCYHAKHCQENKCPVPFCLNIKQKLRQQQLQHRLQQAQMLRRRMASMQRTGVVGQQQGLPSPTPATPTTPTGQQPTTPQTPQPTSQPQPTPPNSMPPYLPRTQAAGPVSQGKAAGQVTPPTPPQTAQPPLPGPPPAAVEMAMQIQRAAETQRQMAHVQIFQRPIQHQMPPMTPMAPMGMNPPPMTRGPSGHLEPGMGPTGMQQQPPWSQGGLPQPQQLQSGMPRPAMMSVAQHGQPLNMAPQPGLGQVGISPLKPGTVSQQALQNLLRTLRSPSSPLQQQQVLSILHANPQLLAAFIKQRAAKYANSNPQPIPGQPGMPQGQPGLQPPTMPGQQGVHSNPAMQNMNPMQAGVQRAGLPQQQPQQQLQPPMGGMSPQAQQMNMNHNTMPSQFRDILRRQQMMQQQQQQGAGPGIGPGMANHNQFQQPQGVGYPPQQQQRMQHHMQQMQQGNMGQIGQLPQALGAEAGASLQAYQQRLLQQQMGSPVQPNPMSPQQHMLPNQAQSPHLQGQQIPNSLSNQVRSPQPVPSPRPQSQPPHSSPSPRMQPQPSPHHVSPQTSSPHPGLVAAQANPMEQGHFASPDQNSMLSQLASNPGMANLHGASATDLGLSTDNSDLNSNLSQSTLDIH
T2 sequence (Q92793 whole entry, looked up, the tested form may be a part): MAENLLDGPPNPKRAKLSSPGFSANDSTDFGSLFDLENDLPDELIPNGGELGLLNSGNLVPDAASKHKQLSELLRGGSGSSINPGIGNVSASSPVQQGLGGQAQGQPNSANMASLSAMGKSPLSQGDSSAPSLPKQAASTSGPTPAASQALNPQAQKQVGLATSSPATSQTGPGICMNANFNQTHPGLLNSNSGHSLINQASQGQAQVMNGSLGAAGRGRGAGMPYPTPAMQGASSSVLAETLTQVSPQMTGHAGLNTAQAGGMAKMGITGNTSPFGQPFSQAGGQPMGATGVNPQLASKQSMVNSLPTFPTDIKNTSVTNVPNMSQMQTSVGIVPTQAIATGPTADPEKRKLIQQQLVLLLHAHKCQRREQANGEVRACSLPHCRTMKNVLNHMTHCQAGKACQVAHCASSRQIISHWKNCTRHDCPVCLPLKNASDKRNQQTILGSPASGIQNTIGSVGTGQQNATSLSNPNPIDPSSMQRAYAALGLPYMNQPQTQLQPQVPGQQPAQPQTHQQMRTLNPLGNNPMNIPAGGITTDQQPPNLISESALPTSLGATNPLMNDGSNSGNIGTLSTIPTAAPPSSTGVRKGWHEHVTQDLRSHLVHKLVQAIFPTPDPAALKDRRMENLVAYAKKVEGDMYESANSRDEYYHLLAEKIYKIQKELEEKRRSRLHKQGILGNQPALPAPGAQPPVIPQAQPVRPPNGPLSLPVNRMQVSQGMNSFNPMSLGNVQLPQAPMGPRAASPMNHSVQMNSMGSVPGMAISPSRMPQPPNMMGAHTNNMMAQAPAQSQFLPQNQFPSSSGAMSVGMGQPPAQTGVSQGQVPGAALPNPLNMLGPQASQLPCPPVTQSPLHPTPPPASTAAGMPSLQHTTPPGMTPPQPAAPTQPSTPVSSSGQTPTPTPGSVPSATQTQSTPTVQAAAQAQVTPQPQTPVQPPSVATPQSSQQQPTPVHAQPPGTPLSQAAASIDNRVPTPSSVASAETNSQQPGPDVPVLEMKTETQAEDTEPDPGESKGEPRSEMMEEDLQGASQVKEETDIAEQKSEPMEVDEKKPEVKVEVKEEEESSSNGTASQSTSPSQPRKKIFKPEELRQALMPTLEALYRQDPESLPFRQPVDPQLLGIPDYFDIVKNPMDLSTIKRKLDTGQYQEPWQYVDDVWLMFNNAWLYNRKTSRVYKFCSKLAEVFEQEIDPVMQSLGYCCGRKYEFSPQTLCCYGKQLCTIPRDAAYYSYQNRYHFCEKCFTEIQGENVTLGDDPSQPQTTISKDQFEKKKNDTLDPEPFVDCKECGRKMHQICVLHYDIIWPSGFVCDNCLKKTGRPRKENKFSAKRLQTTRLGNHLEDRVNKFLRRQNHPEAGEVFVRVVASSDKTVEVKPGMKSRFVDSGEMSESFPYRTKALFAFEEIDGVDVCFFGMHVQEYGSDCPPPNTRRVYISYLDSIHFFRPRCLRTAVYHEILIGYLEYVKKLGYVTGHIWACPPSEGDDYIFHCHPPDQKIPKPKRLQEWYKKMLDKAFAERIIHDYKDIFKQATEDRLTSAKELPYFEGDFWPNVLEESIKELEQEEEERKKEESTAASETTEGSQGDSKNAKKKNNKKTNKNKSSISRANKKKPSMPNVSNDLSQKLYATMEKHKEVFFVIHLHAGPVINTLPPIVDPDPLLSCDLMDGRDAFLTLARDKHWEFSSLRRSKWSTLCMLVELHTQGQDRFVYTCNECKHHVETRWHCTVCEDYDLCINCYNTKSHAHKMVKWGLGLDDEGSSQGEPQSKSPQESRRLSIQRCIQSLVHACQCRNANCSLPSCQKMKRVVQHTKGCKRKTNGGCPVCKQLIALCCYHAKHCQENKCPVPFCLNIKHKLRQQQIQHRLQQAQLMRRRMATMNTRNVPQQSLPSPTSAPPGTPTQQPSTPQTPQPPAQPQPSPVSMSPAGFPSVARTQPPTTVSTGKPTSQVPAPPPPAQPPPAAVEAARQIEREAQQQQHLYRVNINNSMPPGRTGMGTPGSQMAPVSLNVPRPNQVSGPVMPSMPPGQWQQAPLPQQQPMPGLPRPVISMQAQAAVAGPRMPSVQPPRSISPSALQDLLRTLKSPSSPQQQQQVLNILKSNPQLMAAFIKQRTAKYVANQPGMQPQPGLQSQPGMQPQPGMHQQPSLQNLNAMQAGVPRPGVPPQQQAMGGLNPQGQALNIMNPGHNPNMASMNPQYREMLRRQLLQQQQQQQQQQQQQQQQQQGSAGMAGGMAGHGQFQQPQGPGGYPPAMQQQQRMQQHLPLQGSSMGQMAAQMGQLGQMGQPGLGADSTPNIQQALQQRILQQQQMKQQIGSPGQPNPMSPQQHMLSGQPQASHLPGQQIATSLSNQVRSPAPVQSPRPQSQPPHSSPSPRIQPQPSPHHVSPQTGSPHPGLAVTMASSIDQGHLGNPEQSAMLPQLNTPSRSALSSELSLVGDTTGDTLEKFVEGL
T1 sequence (Q09472 whole entry, the tested form may be a part): as the sequence (Q09472 whole entry, looked up, the tested form may be a part) above
CREB-binding protein, sequence (Q92793 whole entry, the tested form may be a part): as the sequence (Q92793 whole entry, looked up, the tested form may be a part) above

Structure (SMILES) | IC50 [1] | inhibition [2] | other results
CC(C)(C)c1ccc(-c2cc(CNCCCN)sc2-c2ccc(C(C)(C)C)cc2)cc1 | 3 µM | – | –
CC(C)(C)c1ccc(-c2sc(C(=O)NCC3CCNCC3)cc2-c2ccc(CN3CCNCC3)cc2)cc1 | > 10 µM | 12% | –
CC(C)(C)c1ccc(-c2cc(CN3CCNCC3)sc2-c2ccc(C(C)(C)C)cc2)cc1 | > 10 µM | 5% | –
O=C(NCC1CCNCC1)c1cc(-c2ccc(CN3CCCCC3)cc2)c(-c2ccc(-c3ccoc3)cc2)s1 | 1.6 µM | – | –
CC(C)(C)c1ccc(-c2nc(C(=O)NCC3CCNCC3)sc2-c2ccc(C(C)(C)C)cc2)cc1 | 2.4 µM | – | –
CC(C)(C)c1ccc(-c2cc(CNCCC3CCNCC3)sc2-c2ccc(C(C)(C)C)cc2)cc1 | 2.2 µM | – | –
CC(C)(C)c1ccc(-c2cc(CNC3CCNCC3)sc2-c2ccc(C(C)(C)C)cc2)cc1 | 5 µM | – | –
O=C(NCC1CCNCC1)c1cc(-c2ccc(-c3ccoc3)cc2)c(-c2ccc(-c3ccoc3)cc2)s1 | 1.6 µM | – | –
CC(C)(C)c1ccc(-c2sc(C(=O)NCC3CCNCC3)cc2-c2cccnc2)cc1 | > 10 µM | 31% | –
COc1ccc(-c2ccc(-c3cc(C(=O)NCC4CCNCC4)sc3-c3ccc(-c4ccc(OC)cc4)cc3)cc2)cc1 | 2.8 µM | – | –
OCc1ccc(-c2cc(CNCC3CCNCC3)sc2-c2ccc(CO)cc2)cc1 | > 10 µM | 22% | –
c1cc(-c2ccc(-c3cc(CNCC4CCNCC4)sc3-c3ccc(CN4CCCCC4)cc3)cc2)co1 | 4.6 µM | – | –
CC(C)(C)c1ccc(-c2cc(CNCC3CCNCC3)sc2-c2ccc(CN)cc2)cc1 | 2 µM | – | –
CC(C)(C)c1ccc(-c2sc(C(=O)NCC3CCNCC3)cc2-c2ccoc2)cc1 | > 10 µM | 36% | –
CCCCc1ccc(-c2cc(CNCC3CCNCC3)sc2-c2ccc(CCCC)cc2)cc1 | > 10 µM | 10% | –
c1cc(-c2ccc(-c3ncc(CNCC4CCNCC4)nc3-c3ccc(-c4ccoc4)cc3)cc2)co1 | – | 25% | –
CC(C)(C)c1ccc(-c2cc(CN3CCOCC3)sc2-c2ccc(C(C)(C)C)cc2)cc1 | > 10 µM | 20% | –
CC(C)(C)c1ccc(-c2sc(C(=O)NCC3CCNCC3)cc2-c2ccc(CN)cc2)cc1 | 10 µM | – | –

Structure (SMILES) | IC50 [1] | inhibition [2] | other results
COc1ccc(-c2cc(CNCC3CCNCC3)sc2-c2ccc(OC)c(OC)c2)cc1OC | > 10 µM | 0% | EC50 (MCF7 [3]): > 30 µM; EC50 (Kasumi 1): 18.7 µM; EC50 [4]: > 30 µM; EC50 (PANC-1): > 30 µM; EC50 (MCF7 [5]): > 30 µM
CC(C)(C)c1ccc(-c2sc(CNCC3CCNCC3)cc2-c2ccc(-c3ccoc3)cc2)cc1 | 5.8 µM | – | –
c1ccc(-c2cccc(-c3cc(CNCC4CCNCC4)sc3-c3cccc(-c4ccccc4)c3)c2)cc1 | > 10 µM | 18% | –
COc1ccc(-c2ccc(-c3cc(CNCC4CCNCC4)sc3-c3ccc(-c4ccc(OC)cc4)cc3)cc2)cc1 | 7.4 µM | – | –
CC(C)(C)c1ccc(-c2cc(COCC3CCNCC3)sc2-c2ccc(C(C)(C)C)cc2)cc1 | > 10 µM | 0% | –
CC1=NN(c2ccc(C(=O)O)cc2)C(=O)/C1=C\c1ccc(-c2cc(C)c(C)cc2[N+](=O)[O-])o1 | – | – | IC50 [6]: 1.6 µM
c1cc(-c2cc(CNCC3CCNCC3)sc2-c2ccoc2)co1 | > 10 µM | 23% | –
CC(C)(C)c1ccc(-c2sc(CNCC3CCNCC3)c(Br)c2-c2ccc(C(C)(C)C)cc2)cc1 | 1.8 µM | – | –
CC(C)(C)c1ccc(-c2nc(CNCC3CCNCC3)sc2-c2ccc(C(C)(C)C)cc2)cc1 | 8.6 µM | – | –
c1cc(-c2ccc(-c3cc(CNCC4CCNCC4)sc3-c3ccc(-c4ccoc4)cc3)cc2)co1 | 1.7 µM | – | –
CC(C)(C)c1ccc(-c2sc(CNCC3CCNCC3)cc2-c2ccc(CN)cc2)cc1 | > 10 µM | 35% | –
CC(C)(C)c1ccc(-c2cc(CNCC3CCNCC3)sc2-c2ccc(C(C)(C)C)cc2)cc1 | – | – | IC50 [7]: > 50 µM; inhibition [8]: inactive; IC50 [9]: > 50 µM; EC50 (MCF7 [3]): 2.8 µM; EC50 (Kasumi 1): 2.6 µM; EC50 [4]: 2.8 µM; EC50 (PANC-1): 1 µM; EC50 (MCF7 [5]): 3.4 µM; IC50 (CREB-binding protein): 1.2 µM
CC(C)(C)c1ccc(-c2cc(C(=O)NCC3CCNCC3)sc2-c2ccc(C(C)(C)C)cc2)cc1 | 8.6 µM | – | inhibition [8]: inactive
CC(C)(C)c1ccc(-c2csc(CNCC3CCNCC3)n2)cc1 | – | 10% | –
CC(C)(C)c1ccc(-c2csc(C(=O)NCC3CCNCC3)n2)cc1 | – | 18% | –
NCc1ccc(-c2cc(CNCC3CCNCC3)sc2-c2ccc(CN)cc2)cc1 | > 10 µM | 0% | inhibition [10]: inactive; inhibition [11]: inactive; EC50 (MCF7 [3]): > 30 µM; EC50 (Kasumi 1): > 30 µM; EC50 [4]: > 30 µM; inhibition [12]: inactive; EC50 (PANC-1): > 30 µM; EC50 (MCF7 [5]): > 30 µM; inhibition [13]: inactive
CC(C)(C)c1ccc(-c2sc(C(=O)NCC3CCNCC3)cc2-c2ccc(-c3ccoc3)cc2)cc1 | 7.4 µM | – | –
CC(C)(C)c1ccc(-c2cc(CNCCCCCCN)sc2-c2ccc(C(C)(C)C)cc2)cc1 | 1.4 µM | – | –
